Measured values from ChEMBL document CHEMBL1122187, “Synthesis and antiviral activity of certain carbamoylpyrrolopyrimidine and pyrazolopyrimidine nucleosides” (1982).

Legend:
Vero [1] = assay: In vitro antiviral activity against herpes simplex type 1 (HSV-1) virus was determined in african green monkey kidney (vero,V) expressed as virus rating. Toxic level(>1000 ug/mL); assay type: functional, Chlorocebus sabaeus
Method in brief: (§1)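 Cell monolayers (18 h) infected with 320 TCID50 of virus. Compound was added within 15–30 min at half-log dilutions from 1000 to 1 μg/mL. After 72 h at 37 °C in 5% CO2, CPE was scored 0–4 by microscopy. VR = sum of (virus control − treated) scores, halved at partially toxic levels, divided by 10 × test cups per drug level.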

Vero [2] = assay: In vitro antiviral activity against parainfluenza type 3(para 3) virus was determined in african green monkey kidney (vero,V) expressed as virus rating. Toxic level(>1000 ug/mL); assay type: functional, Chlorocebus sabaeus; method in brief: as §1
Vero [3] = assay: In vitro antiviral activity against vaccinia(VV) virus was determined in african green monkey kidney (vero,V) expressed as virus rating. Toxic level(>1000 ug/mL); assay type: functional, Chlorocebus sabaeus; method in brief: as §1
HEp-2 [4] = assay: In vitro antiviral activity against herpes simplex type 1 (HSV-1) virus was determined in human laryngeal epithelioma (HEp-2,H)expressed as virus rating. Toxic level(320 ug/mL); assay type: functional; method in brief: as §1
HEp-2 [5] = assay: In vitro antiviral activity against parainfluenza type-3 (para 3) virus was determined in human laryngeal epithelioma (HEp-2,H)expressed as virus rating. Toxic level(320 ug/mL); assay type: functional; method in brief: as §1
HEp-2 [6] = assay: In vitro antiviral activity against vaccinia(VV) virus was determined in human laryngeal epithelioma (HEp-2,H)expressed as virus rating. Toxic level (320 ug/mL); assay type: functional; method in brief: as §1
Vero [7] = assay: In vitro antiviral activity against vaccinia(VV) virus was determined in african green monkey kidney (vero,V) expressed as virus rating.; assay type: functional, Chlorocebus sabaeus; method in brief: as §1
Vero [8] = assay: In vitro antiviral activity against parainfluenza type 3(para 3) virus was determined in african green monkey kidney (vero,V) expressed as virus rating.; assay type: functional, Chlorocebus sabaeus; method in brief: as §1
HEp-2 [9] = assay: In vitro antiviral activity against parainfluenza type 3(para 3) virus was determined in human laryngeal epithelioma (HEp-2,H)expressed as virus rating. Toxic level(100 ug/mL); assay type: functional; method in brief: as §1
HEp-2 [10] = assay: In vitro antiviral activity against herpes simplex type 1 (HSV-1) virus was determined in human laryngeal epithelioma (HEp-2,H)expressed as virus rating. Toxic level(100 ug/mL); assay type: functional; method in brief: as §1
HEp-2 [11] = assay: In vitro antiviral activity against vaccinia(VV) virus was determined in human laryngeal epithelioma (HEp-2,H)expressed as virus rating. Toxic level(100 ug/mL); assay type: functional; method in brief: as §1
Vero [12] = assay: In vitro antiviral activity against herpes simplex type 1 (HSV-1) virus was determined in african green monkey kidney (vero,V) expressed as virus rating. Toxic level(1000 ug/mL); assay type: functional, Chlorocebus sabaeus; method in brief: as §1
Vero [13] = assay: In vitro antiviral activity against vaccinia(VV) virus was determined in african green monkey kidney (vero,V) expressed as virus rating. Toxic level(1000 ug/mL); assay type: functional, Chlorocebus sabaeus; method in brief: as §1
Vero [14] = assay: In vitro antiviral activity against parainfluenza type 3(para 3) virus was determined in african green monkey kidney (vero,V) expressed as virus rating. Toxic level(1000 ug/mL); assay type: functional, Chlorocebus sabaeus; method in brief: as §1
Vero [15] = assay: Percentage plaque reduction was determined against venezuelan equine encephalitis (VEE) virus in african green monkey kidney (vero,V) at a conc of 25-100 ug/mL. Toxic level(>1000 ug/mL); assay type: functional, Chlorocebus sabaeus
Vero [16] = assay: Percentage plaque reduction was determined against rift valley fever(RVF) virus in african green monkey kidney (vero,V) at a conc of <25 ug/mL. Toxic level(>1000 ug/mL); assay type: functional, Chlorocebus sabaeus
Vero [17] = assay: 0 Percentage plaque reduction was determined against rift valley fever(RVF) virus in african green monkey kidney (vero,V) at a conc of 250-500 ug/mL. Toxic level(>1000 ug/mL); assay type: functional, Chlorocebus sabaeus
Vero [18] = assay: Percentage plaque reduction was determined against venezuelan equine encephalitis (VEE) virus in african green monkey kidney (vero,V) at a conc of 100-250 ug/mL. Toxic level(>1000 ug/mL); assay type: functional, Chlorocebus sabaeus
Vero [19] = assay: Percentage plaque reduction was determined against rift valley fever(RVF) virus in african green monkey kidney (vero,V) at a conc of 25-100 ug/mL. Toxic level(>1000 ug/mL); assay type: functional, Chlorocebus sabaeus
Vero [20] = assay: Percentage plaque reduction was determined against venezuelan equine encephalitis (VEE) virus in african green monkey kidney (vero,V) at a conc of 250-500 ug/mL. Toxic level(>1000 ug/mL); assay type: functional, Chlorocebus sabaeus
Vero [21] = assay: Percentage plaque reduction was determined against rift valley fever(RVF) virus in african green monkey kidney (vero,V) at a conc of 100-250 ug/mL. Toxic level(>1000 ug/mL); assay type: functional, Chlorocebus sabaeus
Vero [22] = assay: Percentage plaque reduction was determined against pichinde(PICH) virus in african green monkey kidney (vero,V). Toxic level(>1000 ug/mL); 31-60; assay type: functional, Chlorocebus sabaeus
Method in brief: (§2)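 Infected Vero 24-well monolayers: virus adsorbed 1 h at 37 °C, then overlaid with agar holding dilutions of compound and incubated again at 37 °C with CO₂. Plaques were stained with crystal violet and counted. Inhibition was scored as % plaque reduction bands (10-30%, 31-60%, 61-90%), each tied to a drug concentration range.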

Vero [23] = assay: Percentage plaque reduction was determined against venezuelan equine encephalitis (VEE) virus in african green monkey kidney (vero,V) at a conc of <25 ug/mL./Toxic level(>1000 ug/mL); assay type: functional, Chlorocebus sabaeus
Vero [24] = assay: Percentage plaque reduction was determined against yellow fever(YF) virus in african green monkey kidney Toxic level(>1000 ug/mL); assay type: functional, Chlorocebus sabaeus
Vero [25] = assay: Percentage plaque reduction was determined against Sandfly fever (SF) virus in african green monkey kidney (vero,V) at a conc of <25 ug/mL. Toxic level(>1000 ug/mL); assay type: functional, Chlorocebus sabaeus; method in brief: as §2
Vero [26] = assay: Percentage plaque reduction was determined against Sandfly fever (SF) virus in african green monkey kidney (vero,V) at a conc of 100-250 ug/mL. Toxic level(>1000 ug/mL); assay type: functional, Chlorocebus sabaeus
Vero [27] = assay: Percentage plaque reduction was determined against Sandfly fever (SF) virus in african green monkey kidney (vero,V) at a conc of 25-100 ug/mL. Toxic level(>1000 ug/mL); assay type: functional, Chlorocebus sabaeus
Vero [28] = assay: Percentage plaque reduction was determined against Sandfly fever (SF) virus in african green monkey kidney (vero,V) at a conc of 250-500 ug/mL. Toxic level(>1000 ug/mL); assay type: functional, Chlorocebus sabaeus
Vero [29] = assay: Percentage plaque reduction was determined against venezuelan equine encephalitis (VEE) virus in african green monkey kidney (vero,V) at a conc of 250-500 ug/mL. Toxic level(>1000 ug/mL); 10-30; assay type: functional, Chlorocebus sabaeus
Vero [30] = assay: Percentage plaque reduction was determined against yellow fever(YF) virus in african green monkey kidney (vero,V).Toxic level(>1000 ug/mL); 61-90; assay type: functional, Chlorocebus sabaeus
Vero [31] = assay: Percentage plaque reduction was determined against pichinde(PICH) virus in african green monkey kidney (vero,V). Toxic level(>1000 ug/mL); 61-90; assay type: functional, Chlorocebus sabaeus; method in brief: as §2
HEp-2 [32] = assay: In vitro antiviral activity against herpes simplex type 1 (HSV-1) virus was determined in human laryngeal epithelioma (HEp-2,H)expressed as virus rating. Toxic level(>1000 ug/mL); assay type: functional; method in brief: as §1
Vero [33] = assay: Percentage plaque reduction was determined against Sandfly fever (SF) virus in african green monkey kidney (vero,V) at a conc of 25-100 ug/mL. Toxic level(>1000 ug/mL); 61-90; assay type: functional, Chlorocebus sabaeus
HEp-2 [34] = assay: In vitro antiviral activity against parainfluenza type 3 (para 3) type 1 (HSV-1) virus was determined in human laryngeal epithelioma (HEp-2,H)expressed as virus rating. Toxic level(>1000 ug/mL); assay type: functional; method in brief: as §1
Vero [35] = assay: Percentage plaque reduction was determined against rift valley fever(RVF) virus in african green monkey kidney (vero,V) at a conc of 100-250 ug/mL. Toxic level(>1000 ug/mL); 31-60; assay type: functional, Chlorocebus sabaeus
HEp-2 [36] = assay: In vitro antiviral activity against vaccinia(VV) virus was determined in human laryngeal epithelioma (HEp-2,H)expressed as virus rating. Toxic level(>1000 ug/mL); assay type: functional; method in brief: as §1

`OC[C@H]1OC(n2ncc3c(S)ncnc32)[C@H](O)[C@@H]1O` (some centres not stated) gave a Virus rating (Vero [1]) of 0, a Virus rating (Vero [2]) of 0.7 and a Virus rating (Vero [3]) of 0.9.
In the case of `NC(=O)c1ncnc2c1ncn2C1O[C@H](CO)[C@@H](O)[C@H]1O` (some centres not stated), the Virus rating (HEp-2 [4]) is reported as 0.6, the Virus rating (Vero [1]) is reported as 0.6 and the Virus rating (HEp-2 [5]) is reported as 1.4. For the same molecule, the Virus rating (HEp-2 [6]) was 1.1, the Virus rating (Vero [2]) was 0 and the Virus rating (Vero [3]) was 1.5.
`CSc1ncnc2c1cnn2C1O[C@H](CO)[C@@H](O)[C@H]1O` (some centres not stated) showed a Virus rating (Vero [1]) of 0.2, a Virus rating (Vero [7]) of 0.2 and a Virus rating (Vero [8]) of 1.
In the case of `NC(=O)c1ncnc2c1ccn2C1O[C@H](CO)[C@@H](O)[C@H]1O` (some centres not stated), the Virus rating (HEp-2 [9]) is reported as 0.2, the Virus rating (HEp-2 [10]) is reported as 0 and the Virus rating (HEp-2 [11]) is reported as 1.2. For the same molecule, the Virus rating (Vero [12]) was 0.4, the Virus rating (Vero [13]) was 1.3 and the Virus rating (Vero [14]) was 0.4.
For `O=C1N=CN=C2C1C=NN2C1O[C@H](CO)[C@@H](O)[C@H]1O` (some centres not stated), the Virus rating (Vero [1]) was 0, the Plaque reduction (Vero [15]) was 0% and the Plaque reduction (Vero [16]) was 0%. For the same molecule, the Plaque reduction (Vero [17]) was 0%, the Plaque reduction (Vero [18]) was 0% and the Plaque reduction (Vero [19]) was 0%. For the same molecule, the Plaque reduction (Vero [20]) was 0%, the Plaque reduction (Vero [21]) was 0% and the Plaque reduction (Vero [22]) was 31%. The Plaque reduction (Vero [23]) was 0%, the Plaque reduction (Vero [24]) was 0% and the Plaque reduction (Vero [25]) was 0%. For the same molecule, the Plaque reduction (Vero [26]) was 0%, the Plaque reduction (Vero [27]) was 0% and the Plaque reduction (Vero [28]) was 0%.
`NC(=O)c1ncn([C@@H]2O[C@H](CO)[C@@H](O)[C@H]2O)n1` [RIBAVIRIN] was tested, and the Plaque reduction (Vero [29]) was 10%, the Plaque reduction (Vero [30]) was 61% and the Virus rating (Vero [1]) was 0.6. The Plaque reduction (Vero [31]) was 61%, the Virus rating (HEp-2 [32]) was 1.2 and the Plaque reduction (Vero [33]) was 61%. It also gave a Virus rating (HEp-2 [34]) of 1.7, a Plaque reduction (Vero [35]) of 31% and a Virus rating (Vero [2]) of 1.3. It also gave a Virus rating (HEp-2 [36]) of 1.7 and a Virus rating (Vero [3]) of 1.2.
Molecule `OC[C@H]1O[C@@H](n2cnc3c(S)ncnc32)[C@H](O)[C@@H]1O` [THIOINOSINE] has a Virus rating (Vero [12]) of 0.8, a Virus rating (Vero [13]) of 1.1 and a Virus rating (Vero [14]) of 1.2.
